Measured values as given in ChEMBL document CHEMBL1151482, “Phenolic constituents from the stem bark of Magnolia officinalis” (J Nat Prod, 2009).
≈ marks a conversion by molar mass, not a printed value.

Key:
BV-2 = test: Antiinflammatory activity in mouse BV2 cells assessed as inhibition of LPS-induced NO production after 24 hrs by Griess reagent method; type: functional, cell-based; conditions: BV-2, 24 h
Procedure, shortened: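 Microglial BV2 cells treated with test agents, then stimulated with LPS (0.5 µg/mL); nitrite accumulated in medium over 24 h measured with Griess reagent as NO readout; IC50 taken from concentration-response curves.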

[1] = Inhibition of NADPH oxidase-mediated ROS production in LPS-stimulated mouse BV2 cells after 20 mins by flow cytometry; type: cell-based; conditions: BV-2, 20 min
Procedure, shortened: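 BV2 cells preloaded with 2′,7′-dichlorofluorescin diacetate, exposed to test agents for 20 min, then LPS-stimulated; H2O2 quantified 30 min later by flow cytometry, expressed as mean channel fluorescence; IC50 from concentration-response curves.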

[2] = system: Radical scavenging activity; test: Antioxidant activity assessed as DPPH free radical scavenging activity; type: functional
Procedure, shortened: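 Diluted drugs combined with DPPH solution in microplate; absorbance read at 517 nm; IC50 derived from concentration-response curves.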

SMILES: C=CCc1ccc(O)c(-c2cc(C=O)ccc2O)c1 [MAGNALDEHYDE]
- IC50 (BV-2): 9.2 µg/mL (≈ 36.2 µM)

SMILES: C=CCc1cc(-c2cc(O)ccc2O)ccc1O [MAGNATRIOL B]
- IC50 [1]: 20.6 µg/mL (≈ 85 µM)
- IC50 [2]: 27.6 µg/mL (≈ 114 µM)
- IC50 (BV-2): 0.5 µg/mL (≈ 2.06 µM)

SMILES: C=CCc1ccc(O)c(-c2cc(O)ccc2O)c1 [RANDAIOL]
- IC50 [2]: 21.6 µg/mL (≈ 89.2 µM)
- IC50 (BV-2): 1.2 µg/mL (≈ 4.95 µM)
